Screening results as filed in PubChem BioAssay.
Rows were chosen to be rich in hits. Some 9.4% of all compounds tested hit in one or more screens of this group.
SKKanGAS inh: S. pyogenes SKKanGAS growth inhibitors in kanamycin, primary screen, streptokinase expression inhibitor project, SKKanGAS strain, BacTiter-Glo luminescence; inhibition, % at 7.5 µM; 6 h; hit rate 1.3% among 300,000; AID 1662, 2009;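 active means mean replicate score, as percent of positive control median, at least 50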;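 further: strain carries kanamycin resistance gene driven by streptokinase promoter and grows in 40 µg/ml kanamycin; loss of luminescence reflects streptokinase promoter inhibition or plain growth inhibition; 0% = median of DMSO wells and 100% = positive control at its reference dose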
Lmaj promast: Leishmania major promastigote growth inhibition, primary screen | Leishmania major promastigotes, resazurin fluorescence viability | inhibition, % at 10 µM | hit rate 9% among 200,000; in the data active means inhibition above about 50%;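 further: promastigotes grown with compound for 44 hours at 28 °C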
Mdm2-MdmX inh: inhibitors of human Mdm2-MdmX association, primary screen, cell-based, luminescence, split luciferase, SaOS-2, uHTS | Protein Mdm4 (Homo sapiens) + E3 ubiquitin-protein ligase Mdm2 (Homo sapiens), … | SaOS-2 split-luciferase Mdm2/MdmX complementation | inhibition, % at 8 µM | hit rate 3% among 330,000 | AID 485346, 2010;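 active means inhibition of at least 50% at 8 µM in the primary screen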
T cruzi repl: inhibitors of intracellular T. cruzi growth, primary screen, luminescence, NIH3T3 host cells. T. cruzi beta-gal in NIH3T3, 90 h. inhibition, % (no concentration beside the values). hit rate 1.4% among 300,000;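 active means mean inhibition across valid replicates above about 55%, limit read from the data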;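 further: signal also drops with host cell toxicity which is not excluded here; 0% = plate median of DMSO wells and 100% = zero luminescence signal; higher percent means less beta-gal luminescence so fewer parasites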
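System: Mouse NIH/3T3 fibroblasts infected with β-gal-expressing T. cruzi Tulahuen C4 | Quantity: NIH/3T3 cells, 5,000 per well | Reagent: 5000 reporter trypomastigotes per well | Dosing: Compound pinned at 50 nL/well, DMSO | Schedule: 3 h host attachment, then at least 90 h co-culture | Detection: GalScreen luminescence, 60 min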
Beta cell apopt: inhibitors of cytokine-induced beta cell apoptosis, primary screen, luminescence; INS-1E cytokine-induced death, ATP luminescence, 48 h; percent of positive-control rescue, neutral wells zero; protection from apoptosis, % (no concentration beside the values); hit rate 0.8% among 300,000; AID 435005, 2010;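 active means Every replicate reaches about 75%, or at least half do and their mean reaches it too, limit read from the data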;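 further: 0% = cytokine-treated negative control wells and 100% = positive control rescue; higher means more ATP so stronger rescue from cytokine killing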
CSC inhib: cancer stem cell viability inhibitors, primary screen, luminescence; inhibition, % at 7.5 µM; AID 2717, 2010; cancer stem cell-like cells viability; hit rate 1.1% among 300,000; in the data active means inhibition above about 75%; tested in HMLE shEcad cells
Mdm2 MdmX conf: Mdm2-MdmX complex disruptors, retested hits, confirmation, luminescence, single concentration; Mdm2-MdmX binding, luminescent assay; shares compounds with Mdm2-MdmX inh; inhibition, % at 8 µM; hit rate 55% among 10,000; in the data active means inhibition above about 40%
FLuc counter: full-length luciferase signal inhibition, confirmation, counter-screen for Mdm2/MdmX interaction inhibitor project, cell-based, single concentration, SaOS-2; shares compounds with Mdm2-MdmX inh; SaOS-2 full-length luciferase counterscreen, luminescence; inhibition, % at 8 µM; hit rate 77% among 6,200;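 active means mean inhibition at 8 µM reaching about 37%, which flags the compound as non-specific, limit read from the data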;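 further: p53-null SaOS-2 cells with luciferase driven by a doxycycline-inducible promoter; compound on cells about two nights before reading with doxycycline added after day one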
An asterisk follows results filed as active; ? = inconclusive; nt = not tested or not shown.

SMILES	SKKanGAS inh	Lmaj promast	Mdm2-MdmX inh	T cruzi repl	Beta cell apopt	CSC inhib	Mdm2 MdmX conf	FLuc counter
CCOC(=O)C1=C(O)/C(=C/c2cn(CC(=O)NCC3CCCO3)c3ccccc23)SC1=Nc1ccc(C)cc1 (centres undefined)	nt	33	99*	nt	57	76*	92*	47*
COc1ccc(OCC(=O)Nc2c(C)ccc3nsnc23)cc1	-6	nt	12	4	-1	-7	nt	nt
N=c1c2c(-c3ccccc3)c(-c3ccccc3)n(Cc3ccco3)c2ncn1Cc1ccccc1	36	100*	100*	47	91*	110*	62*	23
COc1ccc2nc(NC(=O)/C=C/c3ccc4c(c3)OCO4)sc2c1	-2	-4	83*	-19	nt	1	52*	35
Cc1noc2ncnc(Sc3ccccc3Cl)c12	-1	80*	70*	45	-13	-9	-4	nt
COc1ccc(N(CC(=O)NCCC2=CCCCC2)S(=O)(=O)c2ccccc2)cc1	-10	nt	-20	19	5	-5	nt	nt
C/C(CC(=O)Nc1ccccn1)=N\NC(=O)c1cnccn1	-2	nt	-11	-8	2	-3	nt	nt
Cc1cccc(C(=O)Oc2ccccc2/C=N/NC(=O)c2ccc(NC(=O)C(C)(C)C)cc2)c1	14	23	32	0	19	26	nt	nt
O=C(O)c1cccnc1SCc1cccc(Cl)c1	7	1	7	-1	-6	-12	nt	nt
Cc1ccsc1CNc1ncnc2ccc(-c3c(C)noc3C)cc12	nt	nt	94*	nt	-12	9	69*	52*
COCC(=O)N/N=C\c1cccc(OC)c1OC/C=C/c1ccccc1	7	nt	55*	11	1	14	38	nt
NC(=S)NN=C1c2cc(OCCN3CCOCC3)ccc2-c2ccc(OCCN3CCOCC3)cc21	4	nt	60*	36	-1	38	25	nt
Cc1ccc(C(=O)NNC(=O)c2csc(N3CCOCC3)n2)s1	-3	nt	21	10	-3	-8	nt	nt
CCOc1ccc(NC(=O)CSc2nnc(Cc3csc(C)n3)o2)cc1	-9	nt	8	-5	3	41	nt	nt
CCOC(=O)c1c(NC(=O)C2COc3ccccc3O2)sc2c1CC(C)(C)NC2(C)C (centres undefined)	4	99*	84*	27	9	?	52*	61*
Cc1nc(SCC(=O)NCC2CCCO2)c2cc(-c3ccccc3)sc2n1 (centres undefined)	nt	nt	71*	nt	2	nt	15	nt
Cc1nn(-c2cccc(C(F)(F)F)c2)c(=O)c2noc(C)c12	8	nt	4	nt	nt	-6	nt	nt
Cc1ccccc1C(=O)O/N=C(\N)c1ccccc1	5	nt	86*	1	6	-1	41*	114*
CC(C)c1nc(NCCO)c(C#N)c2c1CCCC2	-4	nt	53*	22	-9	-8	57*	35
CC(C)(c1ccccc1)c1ccc(OCC2CO2)cc1 (centres undefined)	4	nt	7	-9	-3	-3	nt	nt
COc1ccc(-c2cc(C(=O)Nc3c(C)n(C)n(-c4ccccc4)c3=O)no2)cc1OC	1	-6	-18	18	-1	-10	nt	nt
Cc1cc(N/N=C/c2ccccc2[N+](=O)[O-])nc(-n2nc(C)cc2C)n1	6	nt	53*	69*	128*	54	37	43*
COc1cccc(N2CCN(C(=O)c3ccc(CS(=O)c4ccccc4Cl)o3)CC2)c1 (centres undefined)	13	nt	70*	20	21	52	51*	102*
